In data set [1] the target is T1, Inosine-5'-monophosphate dehydrogenase (Cryptosporidium parvum, UniProt Q8T6T2).
T1 sequence (Q8T6T2 whole entry): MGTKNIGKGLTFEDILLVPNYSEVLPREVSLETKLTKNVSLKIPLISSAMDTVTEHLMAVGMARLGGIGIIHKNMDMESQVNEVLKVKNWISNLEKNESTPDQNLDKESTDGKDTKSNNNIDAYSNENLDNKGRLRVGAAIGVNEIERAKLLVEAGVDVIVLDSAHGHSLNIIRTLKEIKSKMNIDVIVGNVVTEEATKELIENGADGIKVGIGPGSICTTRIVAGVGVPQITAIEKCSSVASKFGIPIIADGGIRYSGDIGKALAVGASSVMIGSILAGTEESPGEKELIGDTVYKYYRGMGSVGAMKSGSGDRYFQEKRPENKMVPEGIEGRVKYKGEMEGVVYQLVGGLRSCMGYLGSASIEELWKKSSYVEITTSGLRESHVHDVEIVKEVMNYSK
As to the kind of experiment: Inhibition of Cryptosporidium parvum recombinant IMPDH expressed in Escherichia coli assessed as production of NADH incubated for 5 mins by fluorescence based assay. Summed up:
(§1)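 Recombinant CpIMPDH purified from E. coli, 10 nM, preincubated with inhibitor 5 min at room temperature before substrates added. NADH formation followed by fluorescence. Line 3 also includes 0.05% fatty-acid-free BSA.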

Data set [2] relates to Toxoplasma gondii. As to the kind of experiment: Selectivity ratio of EC50 of wild type Toxoplasma gondii to EC50 of Toxoplasma gondii expressing Cryptosporidium parvum IMPDH. The method in brief:
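Selectivity is the EC50 against wild-type RH T. gondii divided by the EC50 against the CpIMPDH-dependent strain. Both were measured by daily YFP fluorescence of parasites on hTERT human foreskin fibroblasts over 6-7 days, with inhibition taken in exponential growth.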

The target of data set [3] is T1, Inosine-5'-monophosphate dehydrogenase. As to the kind of experiment: Inhibition of Cryptosporidium parvum recombinant IMPDH expressed in Escherichia coli assessed as production of NADH in presence of 0.05% fatty acid free BSA incubated for 5 mins by fluorescence based assay. The method in brief:
as §1

For another data set, the system named is Liver. As to the kind of experiment: Half life in mouse liver microsomes. In kind it is ADME, Microsome. (In general: Liver microsomes are a subcellular fraction often used to study metabolism.)
For data set [4], the system named is Toxoplasma gondii. As to the kind of experiment: Antiparasitic activity against Toxoplasma gondii expressing Cryptosporidium parvum IMPDH and co-expressing yellow fluorescent protein infected to human TERT immobilized human foreskin fibroblasts assessed as parasite growth inhibition for 6 to 7 days by fluorescence based assay. It is filed as functional, organism-based. The method in brief: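 Parasite lines carrying yellow fluorescent protein were grown on hTERT-immortalized human foreskin fibroblasts. One line depends on C. parvum IMPDH (Toxo/CpIMPDH). The other is wild-type strain RH, which has its own eukaryotic IMPDH. Fluorescence (Ex 485, Em 530) was read daily for 6-7 days. Growth inhibition was taken on a day within exponential growth.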

The test system of data set [5] is Toxoplasma gondii. As to the kind of experiment: Toxicity against wild type Toxoplasma gondii expressing yellow fluorescent protein infected in human TERT immobilized human foreskin fibroblasts assessed as parasite growth inhibition for 6 to 7 days by fluorescence based assay. In kind it is organism-based. The method in brief:
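Parasite lines carrying yellow fluorescent protein were grown on hTERT-immortalized human foreskin fibroblasts. One line depends on C. parvum IMPDH (Toxo/CpIMPDH). The other is wild-type strain RH, which has its own eukaryotic IMPDH. Growth inhibition was taken on a day within exponential growth.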

Data set [6] deals with Inosine-5'-monophosphate dehydrogenase 2 (Homo sapiens, UniProt P12268). As to the kind of experiment: Inhibition of human IMPDH 2.
In the next data set the test system is Plasma. As to the kind of experiment: Half life in mouse plasma. It is filed as ADME, cell-free.

Here are results for 8 molecules from ChEMBL document CHEMBL2176986, “Selective and potent urea inhibitors of cryptosporidium parvum inosine 5'-monophosphate dehydrogenase” (J Med Chem, 2012).

Molecules are shown by their SMILES.

A word on the IC50: it is the point on the concentration scale where inhibition reaches its midpoint. As a reminder, the EC50 is the concentration giving half of the maximal effect. Turning to `C/C(=N\OCCN)c1cccc(C(C)(C)NC(=O)Nc2ccc(Cl)c([N+](=O)[O-])c2)c1`, the IC50 in data set [1] is 20 nM; in data set [3], 24 nM. Moreover, in the data set on Toxoplasma gondii [2], the “Ratio EC50” value is listed as 20. In the data set with Liver, this molecule showed a t1/2 of 2.02 h. Besides, the results for the EC50 with Toxoplasma gondii [4] and in the data set on Toxoplasma gondii [5] were 510 nM and 10100 nM, respectively.
`C=C(C)c1cccc(C(C)(C)NC(=O)Nc2ccc3cccnc3c2)c1`: the IC50 in data set [1] is 0.8 nM; in data set [6] it was at least 5000 nM; in data set [3] it was 6 nM. Besides, in the data set with Toxoplasma gondii [2], the “Ratio EC50” value is given as over 15. The t1/2 in the data set on Liver was 0.0983 h; with Plasma, over 2 h. The values for the EC50 in the data set with Toxoplasma gondii [4] and with Toxoplasma gondii [5] were under 200 nM and 3000 nM, respectively.
Take `C/C(=N\O)c1cccc(C(C)(C)NC(=O)Nc2ccc(Cl)c(C(N)=O)c2)c1`: the “Ratio EC50” value in the data set on Toxoplasma gondii [2] was over 12. Further, the IC50 in data set [3] was 6 nM. For the same molecule, the t1/2 with Liver was 3.17 h; in the data set on Plasma, over 2 h. Also, the EC50 with Toxoplasma gondii [4] was 1900 nM; in the data set on Toxoplasma gondii [5] it was over 25000 nM.
Regarding `CC(=O)c1cccc(C(C)(C)NC(=O)Nc2ccc(Cl)c(C(N)=O)c2)c1`, the IC50 in data set [1] stood at 54 nM; in data set [3], 52 nM. For the same molecule, in the data set with Toxoplasma gondii [2], the “Ratio EC50” value is over 66. Moreover, the values for the t1/2 in the data set on Liver and in the data set with Plasma were over 11.7 h and over 2 h, respectively. Also, the results for the half-maximal effective concentration (EC50) in the data set with Toxoplasma gondii [4] and in the data set with Toxoplasma gondii [5] were 380 nM and over 25000 nM, respectively.
With `C/C(=N\O)c1cccc(C(C)(C)NC(=O)Nc2ccc3cccnc3c2)c1`, the IC50 in data set [1] turned out to be 0.9 nM; in data set [3], 1.2 nM. The “Ratio EC50” value in the data set on Toxoplasma gondii [2] is 230. The t1/2 was 0.75 h with Liver and over 2 h in the data set on Plasma. For the same molecule, the EC50 came to 58 nM in the data set with Toxoplasma gondii [4] and 14000 nM in the data set on Toxoplasma gondii [5].
As to `C=C(C)c1cccc(C(C)(C)NC(=O)Nc2ccc(Cl)c(C(N)=O)c2)c1`, the figures for the IC50 in data set [1], in data set [6] and in data set [3] were 2.3 nM, at least 5000 nM and 3 nM, respectively. In addition, the “Ratio EC50” value in the data set with Toxoplasma gondii [2] was determined as 65. The t1/2 with Liver is 0.417 h; with Plasma it was over 2 h. Further, the values for the EC50 in the data set with Toxoplasma gondii [4] and in the data set on Toxoplasma gondii [5] were 230 nM and 15000 nM, respectively.
For the molecule `CO/N=C(\C)c1cccc(C(C)(C)NC(=O)Nc2ccc(Cl)c(C(F)(F)F)c2)c1`, the results for the IC50 in data set [1] and in data set [3] were 5 nM and 18 nM, respectively. Besides, the “Ratio EC50” value with Toxoplasma gondii [2] came to 86. In addition, in the data set on Liver, the t1/2 was found to be 0.55 h. Further, the EC50 worked out at 16 nM with Toxoplasma gondii [4] and 1400 nM with Toxoplasma gondii [5].
Regarding `C/C(=N\O)c1cccc(C(C)(C)NC(=O)Nc2ccc(Cl)c(C(F)(F)F)c2)c1`, the IC50 was determined as 1 nM in data set [1] and 4 nM in data set [3]. Also, the t1/2 with Liver was found to be 1.47 h. The EC50 in the data set with Toxoplasma gondii [4] was determined as 10 nM.
